# Rin1-Abl PPI inh: human Rin1-Abl interaction inhibition | P00519+Q13671 | TR-FRET Rin1/Abl binding, biochemical | inhibition, % at 7.35 µM | hit rate 0.4% among 360,000 | AID 588664; in the data active means inhibition above about 5%, passing the limit was not always enough
# NadD block: NadD (S. aureus) enzyme inhibition; purified NadD enzyme, colorimetric absorbance read-out; inhibition, % at 20 µM; hit rate 0.78% among 360,000; in the data active means inhibition above about 26%
# Rpn11 inh: Rpn11 (human) deubiquitinase inhibition. O00487. human 26S proteasome, Ub4-pepOG fluorescence polarization; 20S core pre-blocked with epoxomicin. inhibition, % at 20 µM. hit rate 0.59% among 360,000. AID 588493;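 active means inhibition at 20 µM, scaled to each plate's controls, above about 33%, limit read from the data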
# Target sequence (O00487 whole entry, looked up): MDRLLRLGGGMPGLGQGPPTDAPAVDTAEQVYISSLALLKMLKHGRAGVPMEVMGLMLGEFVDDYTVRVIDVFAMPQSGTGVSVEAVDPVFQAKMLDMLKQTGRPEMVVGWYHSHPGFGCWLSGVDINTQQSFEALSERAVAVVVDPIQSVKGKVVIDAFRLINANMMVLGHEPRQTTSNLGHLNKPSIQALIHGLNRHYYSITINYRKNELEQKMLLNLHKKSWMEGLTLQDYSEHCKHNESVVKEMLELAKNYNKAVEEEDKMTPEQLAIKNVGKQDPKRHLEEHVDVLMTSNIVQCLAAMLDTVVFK
# Xi reactivation: reactivates the inactive X chromosome in mouse fibroblasts. AID 743238. activation, % at 7.58 µM. XiGFP mouse fibroblasts, % GFP-positive cells imaging, 3 d; cells co-treated with 5-aza-dC sensitizer; scaled so ellipticine positive control = 100%. hit rate 0.055% among 360,000;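 active means mean normalized replicate activation at least 10% and every replicate at or above 10%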;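 further: 0% = median of on-plate neutral control wells and 100% = ellipticine 6 µM median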
#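 Assay system: SV40-immortalized XiGFP fibroblast cells, line 68-5-11; buffer or medium: DMEM plus 5-aza-dC sensitizer; compound: one concentration, pinned; timing: compounds 3 days, fix/stain 15 min at room temperature; benchmarks: positive control ellipticine, 6 µM final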
# ABHD5 PLIN5 PPI: blocks binding of human ABHD5 to perilipin-5; Q00G26+Q8WTS1; Split G. princeps luciferase complementation, luminescence, 4 h; inhibition, % at 4 µM; hit rate 0.78% among 360,000;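 active means inhibition above the mean inhibition across every tested compound plus 3 SD, cut at about 22% in these data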;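 further: 0% = DMSO only wells and the 100% control is not disclosed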
# NadD conf: confirmation of Staphylococcus aureus NadD inhibitors | hit rate 13% among 2,000 | inhibition, % at 20 µM | shares compounds with NadD block | purified S. aureus NadD, colorimetric enzyme assay | AID 624309; in the data active means inhibition mostly above about 42%, no sharp cut-off; inactive means mostly below about 42%
# An asterisk follows results filed as active; nt = no result given. Most compounds without a hit are left out; they make up all but 1.9% or so of the library.
SMILES,Rin1-Abl PPI inh,NadD block,Rpn11 inh,Xi reactivation,ABHD5 PLIN5 PPI,NadD conf
O=C(Nc1ccc(Cl)c(Cl)c1)Nc1ccc([N+](=O)[O-])cn1,6,34*,-4,0,-3,6
O=C(CSc1nc2ccc(NC(=O)CSc3nnnn3-c3ccccc3)cc2s1)Nc1ccccc1,-6,39*,26,0,-1,20
O=C(Nc1nc2ccc(F)cc2s1)C1CCN(S(=O)(=O)c2cc([N+](=O)[O-])ccc2Cl)CC1,0,35*,-13,0,-6,12
CCC(Sc1nc2ccsc2c(=O)n1Cc1ccc(C(=O)O)cc1)C(=O)Nc1ccc(C)c(Cl)c1 (stereo unspecified),7,48*,-4,0,4,47*
CCOc1c(N2CC(C)OC(C)C2)c(=O)c1=O (stereo unspecified),3,2,0,0,-1,nt
C[C@@H]1CC[C@]2(C(=O)O)CC[C@]3(C)C(=CCC4[C@]56CC[C@@](O)(OC5)C(C)(C)C6CC[C@]43C)C2[C@H]1C (stereo partly specified),4,5,1,nt,-3,nt
NC(=O)[C@H]1CC2(CC(c3cccc(NC(=O)CC(c4ccccc4)c4ccccc4)c3)=NO2)CN1C(=O)C(c1ccccc1)c1ccccc1 (stereo partly specified),0,33*,7,1,-9,27
Cc1ccc(Cl)cc1Nc1nc(-c2sc(NC(=O)C(C)(C)C)nc2C)cs1,5,34*,19,0,-26,7
O=C(O)C1CC=CCC1C(=O)N1CCN(c2nc(-c3ccccc3Cl)c3cc(Br)ccc3n2)CC1 (stereo unspecified),-19,36*,13,nt,12,28
S=c1[nH]nc(-c2cc(-c3ccccc3)n[nH]2)n1/N=C/C(Br)=C/c1ccccc1,2,62*,-6,1,26*,3
CN(C)CCN(C(=O)c1ccco1)c1nc2cc3c(cc2s1)OCCO3,-7,-7,-4,0,0,nt
COc1ccc(NS(=O)(=O)c2ccc(NC(=S)NC(=O)/C=C/c3ccccc3)cc2)nn1,1,48*,13,nt,3,54*
OCCOCCN1CCN(C(c2ccccc2)c2ccc(Cl)cc2)CC1 (stereo unspecified),-2,-3,-10,0,3,nt
O=C(Cc1csc(Nc2nc(=S)[nH]c3ccccc23)n1)N1CCN(c2cccc(Cl)c2)CC1,-1,55*,11,0,-4,8
CCOc1ccccc1Nc1nc(-c2sc(C)nc2C)cs1,-1,0,7,0,-14,nt
O=C1N/C(=N\N=C\c2ccc3ncccc3c2)SC1Cc1ccc(SC(F)F)cc1 (stereo unspecified),1,33*,1,nt,-6,10
Cc1nn(Cc2c(Cl)cccc2Cl)c(C)c1NC(=O)c1cn(-c2ccccc2)nc1-c1ccccc1,1,34*,2,nt,7,6
O=C(Nc1ccc(Cl)cc1)NC1CCCCC1Cc1ccco1 (stereo unspecified),0,-3,4,nt,-7,nt
O=C(c1ccc(C(=O)N2CCCc3ccccc32)s1)N1CCCc2ccccc21,0,0,8,nt,3,nt
CC(C)C[C@@H](CN1CCCC1CN1C(=S)NC[C@@H]1Cc1ccc(O)cc1)N1C[C@H](Cc2ccc(O)cc2)N(CCc2ccccc2)C1=S (stereo partly specified),-3,42*,-6,0,2,38
COc1cc2oc(=O)cc(CN3CCN(c4ccc(Cl)c(Cl)c4)CC3)c2cc1Cl,0,39*,21,0,15,13
Cc1c(Cl)cccc1Nc1n[nH]c(=S)s1,0,32*,7,0,-9,31
C[C@@H]1CCCCO[C@H](CN(C)C(=O)Nc2ccccc2)[C@H](C)CN([C@@H](C)CO)C(=O)c2cc(NS(=O)(=O)c3ccc(Cl)cc3)ccc2O1,nt,nt,nt,0,nt,nt
COC(=O)[C@@]1(Cc2ccc(F)cc2)[C@H]2c3cc(C(=O)N(C)C)n(CCF)c3C[C@H]2CN1C(=O)c1ccccc1,nt,-10,nt,0,1,nt
CCNC(=O)C[C@H]1CC[C@@H]2[C@@H](COc3ccc(NS(C)(=O)=O)cc3C(=O)N2C)O1,nt,nt,nt,1,nt,nt
SMILES,Rin1-Abl PPI inh,NadD block,Rpn11 inh,Xi reactivation,ABHD5 PLIN5 PPI,NadD conf
CCC(=O)N1[C@@H](CO)[C@H](c2ccccc2)C12CN(C(=O)c1ccc(F)cc1)C2,nt,nt,nt,0,nt,nt
C=CCn1c(SCC(=O)Nc2ccccc2C)nnc1-c1ccncc1,4,49*,2,nt,3,6
CC(C)C[C@@H](CN1CCC[C@H]1CN1C(=O)C(=O)NC[C@@H]1Cc1ccccc1)N1C[C@H](Cc2ccccc2)N(CC2CCCCC2)C(=O)C1=O,nt,33*,nt,0,15,29
O=C(NCc1ccccc1)c1ccc2nc(-c3ccco3)c(-c3ccco3)nc2c1,6,45*,8,nt,24*,7
O=C(CN1CCCCC1)Nc1nnc(-c2ccc([N+](=O)[O-])cc2)s1,-2,33*,8,nt,0,13
COc1ccc2c3c(n(C)c2c1)[C@H](CO)N(C(C)=O)CC31CCN(C(=O)NC(C)C)CC1,nt,nt,nt,0,nt,nt
CO[C@@H]1CN(C)C(=O)c2ccc(NC(=O)C3CCC3)cc2OC[C@@H](C)N(Cc2ccncc2)C[C@@H]1C,nt,nt,nt,0,nt,nt
CC(C)C#Cc1ccc2c(c1)O[C@H](CN(C)CC1CC1)[C@H](C)CN([C@H](C)CO)S2(=O)=O,nt,nt,nt,0,nt,nt
CCCN(C)C[C@H]1OCCCC[C@H](C)Oc2ccc(NS(=O)(=O)c3ccc(F)cc3)cc2C(=O)N([C@@H](C)CO)C[C@@H]1C,nt,nt,nt,0,nt,nt
CCN=C1NN=C(c2cc(C)n(Cc3ccco3)c2C)CS1,-3,37*,7,0,6,7
COc1ccc(NC(=O)N(C)C[C@@H]2Oc3c(NS(=O)(=O)c4ccccc4)cccc3C(=O)N([C@@H](C)CO)C[C@H]2C)cc1,nt,nt,nt,0,nt,nt
COC(=O)c1ccc(COc2ccccc2/C=N/Nc2cccc(C(=O)O)c2)cc1,-4,19,0,0,-5,nt
S=c1[nH]nc(-c2cc(-c3ccccc3)n[nH]2)n1/N=C/C=C/c1ccccc1,2,33*,7,0,-6,19
COc1ccc(NC(=O)Nc2ccc3c(c2)CC(=O)N([C@H](C)CO)C[C@H](C)[C@@H](CN(C)Cc2ccc(C(=O)Nc4ccccc4N)cc2)O3)cc1,nt,nt,nt,-1,nt,nt
CCC(=O)N1[C@H](CO)[C@H](c2ccccc2)C12CN(C(=O)c1cnccn1)C2,nt,nt,nt,0,nt,nt
COc1cccc(NC(=O)N(C)C[C@H]2Oc3cc(C#Cc4ccccc4)ccc3S(=O)(=O)N([C@@H](C)CO)C[C@H]2C)c1,nt,nt,nt,0,nt,nt
Cc1ccc(-c2csc(N3CCN(c4cc5c(cc4Cl)nc(-c4ccncc4)n5CCN4CCCCC4)CC3)n2)cc1,2,31*,16,0,6,20
